Measurements from paper PMC4143770 (Scientific Reports, 2014).
Positions count from the first letter of the chain named.

Experiments:
[1] = target: T1, OfHex1 (W490A) (Ostrinia furnacalis, UniProt Q06GJ0, W490A); assay: Inhibition of mutant OfHex1-W490A; type: biochemical
T1 sequence (Q06GJ0 23-594 W490A): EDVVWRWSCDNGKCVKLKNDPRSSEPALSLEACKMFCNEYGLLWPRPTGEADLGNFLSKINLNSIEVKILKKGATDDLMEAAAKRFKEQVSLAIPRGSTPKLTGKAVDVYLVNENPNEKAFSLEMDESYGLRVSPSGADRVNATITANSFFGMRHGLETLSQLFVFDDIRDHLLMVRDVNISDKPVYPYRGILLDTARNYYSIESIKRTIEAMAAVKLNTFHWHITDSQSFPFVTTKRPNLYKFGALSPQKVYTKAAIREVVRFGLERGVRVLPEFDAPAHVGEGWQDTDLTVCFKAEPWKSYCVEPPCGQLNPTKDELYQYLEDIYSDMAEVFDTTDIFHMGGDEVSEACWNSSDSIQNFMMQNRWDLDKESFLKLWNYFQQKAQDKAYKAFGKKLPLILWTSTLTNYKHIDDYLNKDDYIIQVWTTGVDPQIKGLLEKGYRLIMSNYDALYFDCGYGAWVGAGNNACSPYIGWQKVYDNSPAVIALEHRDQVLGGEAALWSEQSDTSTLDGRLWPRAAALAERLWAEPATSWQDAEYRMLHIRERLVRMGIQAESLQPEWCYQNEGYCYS
Summary of the method: (§1)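 Purchased bovine Hex, recombinant O. furnacalis OfHex2 and the OfHex1 W490A mutant were assayed at 25°C with pNP-β-GlcNAc. Reactions were stopped with 0.5 M Na2CO3 and A405 was recorded. Where Ki was determined, substrate was 0.075, 0.125 and 0.2 mM, with values from linear Dixon-plot fits. W490A was also tested at 100 µM inhibitor.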

[2] = target: T2, OfHex1 (chitinolytic β-GlcNAcase) (Ostrinia furnacalis, UniProt Q06GJ0); assay: Inhibition of OfHex1, pNP-β-GlcNAc substrate, Dixon plots; type: biochemical
T2 sequence (Q06GJ0 23-594): T1 sequence (Q06GJ0 23-594 W490A) with A468W
Summary of the method: (§2)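 Recombinant O. furnacalis OfHex1, recombinant S. marcescens SmChb and purchased T. viride TvHex were assayed at 25°C with pNP-β-GlcNAc in 20 mM sodium phosphate, pH 6.0. After incubation, 0.5 M Na2CO3 was added and A405 measured. Ki used substrate at 0.075, 0.125 and 0.2 mM and an enzyme-specific inhibitor range. Ki and inhibition type came from linear Dixon-plot fitting.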

[3] = target: HsHex (human glycoconjugate-lytic β-GlcNAcase) (Homo sapiens, UniProt P07686); assay: Inhibition of HsHex, pNP-β-GlcNAc substrate, Dixon plots; type: biochemical
Chain of HsHex (human glycoconjugate-lytic β-GlcNAcase) (P07686 122-311 limits assumed): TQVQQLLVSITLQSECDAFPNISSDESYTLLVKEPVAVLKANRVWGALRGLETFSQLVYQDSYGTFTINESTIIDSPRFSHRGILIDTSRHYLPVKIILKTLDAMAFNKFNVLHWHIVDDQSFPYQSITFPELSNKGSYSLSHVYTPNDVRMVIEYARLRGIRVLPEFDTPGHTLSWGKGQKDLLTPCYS
Chain of HsHex (human glycoconjugate-lytic β-GlcNAcase) (P07686 315-556 limits assumed): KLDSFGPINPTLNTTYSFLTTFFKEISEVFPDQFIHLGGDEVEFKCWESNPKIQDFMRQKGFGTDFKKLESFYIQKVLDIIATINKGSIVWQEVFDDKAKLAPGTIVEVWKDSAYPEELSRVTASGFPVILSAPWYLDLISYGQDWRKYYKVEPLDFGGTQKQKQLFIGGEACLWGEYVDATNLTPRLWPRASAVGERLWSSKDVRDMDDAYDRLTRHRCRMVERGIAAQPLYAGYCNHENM

[4] = system: glycoconjugate-lytic β-GlcNAcases from plant and human; settings: cited from earlier work
[5] = target: T3, SmChb (chitinolytic β-GlcNAcase) (Serratia marcescens, UniProt Q54468); assay: Inhibition of SmChb; type: biochemical
T3 sequence (Q54468 28-885): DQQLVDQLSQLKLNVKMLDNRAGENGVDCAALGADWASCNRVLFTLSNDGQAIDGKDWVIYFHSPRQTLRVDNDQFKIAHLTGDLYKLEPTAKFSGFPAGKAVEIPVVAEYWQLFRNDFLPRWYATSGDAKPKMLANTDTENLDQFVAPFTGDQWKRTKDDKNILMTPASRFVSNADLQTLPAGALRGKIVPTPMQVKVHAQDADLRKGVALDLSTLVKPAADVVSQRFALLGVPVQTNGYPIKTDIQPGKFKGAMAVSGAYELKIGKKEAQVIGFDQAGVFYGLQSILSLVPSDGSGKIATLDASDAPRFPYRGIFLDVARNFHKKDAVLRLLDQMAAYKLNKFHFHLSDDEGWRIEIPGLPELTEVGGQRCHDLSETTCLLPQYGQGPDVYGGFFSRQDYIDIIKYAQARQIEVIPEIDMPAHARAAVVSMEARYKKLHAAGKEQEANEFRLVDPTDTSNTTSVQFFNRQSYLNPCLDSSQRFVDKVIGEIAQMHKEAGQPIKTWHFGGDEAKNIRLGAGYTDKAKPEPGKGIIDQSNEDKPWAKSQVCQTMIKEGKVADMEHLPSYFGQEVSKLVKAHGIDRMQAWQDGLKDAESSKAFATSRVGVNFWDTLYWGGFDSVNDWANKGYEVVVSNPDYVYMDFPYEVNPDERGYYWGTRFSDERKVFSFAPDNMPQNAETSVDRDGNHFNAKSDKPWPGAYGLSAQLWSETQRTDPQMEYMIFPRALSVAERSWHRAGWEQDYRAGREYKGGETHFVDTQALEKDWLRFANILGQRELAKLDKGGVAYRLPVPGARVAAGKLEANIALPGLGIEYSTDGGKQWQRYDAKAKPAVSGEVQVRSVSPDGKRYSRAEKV
Summary of the method: as §2

[6] = target: TvHex (chitinolytic β-GlcNAcase); assay: Inhibition of TvHex; type: biochemical, Trichoderma viride; settings: read-out: Ki for TvHex; pNP-β-GlcNAc, pH 6.0
Summary of the method: as §2

[7] = system: OfHex2 (glycoconjugate-lytic β-GlcNAcase); assay: Inhibition of OfHex2; type: biochemical, O. furnacalis
Summary of the method: as §1

[8] = target: T4, SpHex (chitinolytic β-GlcNAcase) (Streptomyces plicatus, UniProt O85361); assay: Inhibition of SpHex; type: biochemical
T4 sequence (O85361 1-506): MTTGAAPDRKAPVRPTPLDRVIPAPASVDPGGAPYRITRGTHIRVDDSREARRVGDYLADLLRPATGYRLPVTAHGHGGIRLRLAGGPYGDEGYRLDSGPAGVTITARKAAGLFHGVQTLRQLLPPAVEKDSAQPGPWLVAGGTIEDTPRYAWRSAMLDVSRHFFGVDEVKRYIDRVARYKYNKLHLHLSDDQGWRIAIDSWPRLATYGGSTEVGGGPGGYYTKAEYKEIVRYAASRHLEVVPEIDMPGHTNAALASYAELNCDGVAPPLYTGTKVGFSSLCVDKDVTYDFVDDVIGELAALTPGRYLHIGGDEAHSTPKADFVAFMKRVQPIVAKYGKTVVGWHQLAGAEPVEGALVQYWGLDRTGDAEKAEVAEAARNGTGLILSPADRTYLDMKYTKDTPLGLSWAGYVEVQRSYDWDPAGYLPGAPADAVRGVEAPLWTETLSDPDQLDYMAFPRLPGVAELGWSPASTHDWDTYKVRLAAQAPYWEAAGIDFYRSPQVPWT

[9] = system: CeHex (glycoconjugate-lytic β-GlcNAcase); assay: Inhibition of CeHex; type: biochemical, Canavalia ensformis
[10] = system: BoHex (glycoconjugate-lytic β-GlcNAcase); assay: Inhibition of BoHex; type: biochemical, bovine
Summary of the method: as §1

Cc1nnc(CNCCN2C(=O)c3cccc4cccc(c34)C2=O)s1 [Q1, 2-(2-(((5-methyl-1,3,4-thiadiazol-2-yl)methyl)amino)ethyl)-1H-benzo[de]isoquinoline-1,3(2H)-dione]
Ki [1]: > 100 µM
Inhibition of OfHex1-W490A at 100 µM ([1]; 100 µM): could not inhibit
Ki [2]: 4.28 µM
Type of inhibition toward OfHex1 (Dixon plots) [2]: competitive inhibitor
Ki [3]: 2.15 µM
Type of inhibition toward HsHex (Dixon plots) ([3]; Dixon plots): competitive inhibitor

CC(=O)NC1C(O)O[C@H](CO)[C@@H](O[C@@H]2O[C@H](CO)[C@@H](O[C@@H]3O[C@H](CO)[C@@H](O[C@H]4O[C@H](CO)[C@@H](O)[C@H](O)[C@H]4[N+](C)(C)C)[C@H](O)[C@H]3NC(C)=O)[C@H](O)[C@H]2NC(C)=O)[C@@H]1O (stereo partly shown) [TMG-chitotriomycin]
Activity toward glycoconjugate-lytic β-GlcNAcases from plant and human [4]: not active

Cc1nnc(CNCCN2C(=O)c3cccc4c(N(C)C)ccc(c34)C2=O)s1 [Q2, 6-(dimethylamino)-2-(2-(((5-methyl-1,3,4-thiadiazol-2-yl)methyl)amino)ethyl)-1H-benzo[de]isoquinoline-1,3(2H)-dione]
Ki [5]: 8.25 µM
Ki [6]: 25 µM
Inhibition of OfHex2 [7]: does not inhibit
Ki [8]: 74.8 µM
Inhibition of CeHex [9]: does not inhibit
Ki [1]: > 100 µM
Inhibition of BoHex [10]: does not inhibit
Ki [2]: 0.31 µM
Type of inhibition toward OfHex1 (Dixon plots) [2]: competitive
Increment in inhibitory activity against OfHex1 compared to Q1 ([2]; Q2 versus Q1, from Ki): 13 fold
Ki [3]: > 100 µM
Inhibition of HsHex at 100 µM ([3]; 100 µM): does not inhibit
